Experimental data reported in ChEMBL document CHEMBL1123566, “Synthesis and cardiac electrophysiological activity of 2- and 3-[(substituted phenyl)alkyl]quinuclidines. Structure-activity relationships” (1987).

How the values were obtained:
Canis familiaris [1] = assay: Mean arterial blood pressure was determined by intraduodenal administration of two dosages of 10 mg/kg of (high dose) compound in anesthetized dogs. Value was reported for experiment 1; type: functional, Canis lupus familiaris
In short: (§1)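 Anesthetized dogs received two intraduodenal doses, the second cumulative (low dose/high dose). Left ventricular FRP and CT were measured 15, 30 and 45 min after dosing. Heart rate and mean blood pressure were taken during nonpacing intervals. Values are percent change from control. The vehicle was 5% dextrose in water/tragacanth. Activity was defined as ≥12% prolongation of FRP or CT.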

Canis familiaris [2] = species on record: Canis familiaris; assay: In vitro electrophysiological evaluation in canine cardiac Purkinje fibres reported as maximum percent change Vmax concentration range of 0.1-30 uM; Minimal (<IO%increase or a decrease in CT); type: functional; settings: Canis lupus familiaris; Purkinje fiber
In short: (§2)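 Canine cardiac Purkinje fibres, intracellular microelectrode recording, paced at a basic cycle length of 1 s. APD95 and Vmax read simultaneously. Compound: 10 mM stock in deionized water, diluted into Tyrode's solution, tested over the stated concentration range. Each fibre used once as its own control. Result is % change from control, given at 10 µM or as the maximum with its concentration. M = <10% decrease or an increase in Vmax.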

Canis familiaris [3] = assay: Heart rate was determined by intraduodenal administration of two dosages of 10 mg/kg of (high dose) compound in anesthetized dogs. Value was reported for experiment 1; type: functional, Canis lupus familiaris
In short: (§3)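 Anesthetized dogs; compound given intraduodenally, generally as two doses, the second a cumulative (high) dose. LV functional refractory period and conduction time measured 15, 30 and 45 min after dosing; heart rate and blood pressure measured during nonpacing intervals. Values are % change from control, given per individual animal. Active if FRP or CT prolonged by ≥12%.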

Canis familiaris [4] = assay: Left ventricular refractory period was determined by intraduodenal administration of two dosages of 3 mg/kg of (low dose) compound in anesthetized dogs. Value was reported for experiment 1; type: functional, Canis lupus familiaris, Cardiac ventricle; in short: as §1
Canis familiaris [5] = species on record: Canis familiaris; assay: In vitro electrophysiological activity in canine cardiac Purkinje fibres given as maximum % change for action potential duration at 0.1-10 uM concentration; type: functional, Canis lupus familiaris, Purkinje fiber
In short: (§4)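 Canine cardiac Purkinje fibres, intracellular recording at 1 s basic cycle length, over cumulative concentration ranges. Compound 10 mM stock in deionized water diluted into Tyrode's. Each fibre used once as its own control. Value is the maximum % change from control in APD at 95% repolarization, with the concentration where it occurred; both values given if a biphasic response (>20% reversal) occurred.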

Canis familiaris [6] = species on record: Canis familiaris; assay: In vitro electrophysiological evaluation in canine cardiac Purkinje fibres reported as % change for action potential duration at 0.1-30 uM concentration range; type: functional, Canis lupus familiaris, Purkinje fiber; in short: as §2
Canis familiaris [7] = species on record: Canis familiaris; assay: In vitro electrophysiological evaluation in canine cardiac Purkinje fibres reported as percent change Vmax concentration range of 0.1-10 uM; Minimal (<IO%increase or a decrease in CT); type: functional; settings: Canis lupus familiaris; Purkinje fiber; in short: as §2
Canis familiaris [8] = assay: Conduction time was determined by intraduodenal administration of two dosages of 3 mg/kg (low dose) of compound in anesthetized dogs. Value was reported for experiment 1; type: functional, Canis lupus familiaris; in short: as §3
Canis familiaris [9] = assay: Heart rate was determined by intraduodenal administration of two dosages of 10 mg/kg of compound in anesthetized dogs. Value was reported for experiment 2; type: functional, Canis lupus familiaris; in short: as §3
Canis familiaris [10] = assay: Mean arterial blood pressure was determined by intraduodenal administration of two dosages of 10 mg/kg of compound in anesthetized dogs. Value was reported for experiment 2; type: functional, Canis lupus familiaris; in short: as §1
Canis familiaris [11] = assay: Mean arterial blood pressure was determined by intraduodenal administration of two dosages of 3 mg/kg of (low dose) compound in anesthetized dogs. Value was reported for experiment 1; type: functional, Canis lupus familiaris; in short: as §1
Canis familiaris [12] = species on record: Canis familiaris; assay: In vitro electrophysiological evaluation in canine cardiac Purkinje fibres reported as maximum percent change Vmax concentration range of 0.1-10 uM; Minimal (<IO%increase or a decrease in CT); type: functional; settings: Canis lupus familiaris; Purkinje fiber; in short: as §2
Canis familiaris [13] = assay: Conduction time was determined by intraduodenal administration of two dosages of 10 mg/kg (high dose) of compound in anesthetized dogs. Value was reported for experiment 1; type: functional, Canis lupus familiaris; in short: as §3
Canis familiaris [14] = species on record: Canis familiaris; assay: In vitro electrophysiological activity in canine cardiac Purkinje fibres given as maximum % change for action potential duration at 0.1-30 uM concentration; type: functional, Canis lupus familiaris, Purkinje fiber; in short: as §4
Canis familiaris [15] = species on record: Canis familiaris; assay: In vitro electrophysiological evaluation in canine cardiac ventricular muscle reported as % change for the functional refractory period (FRP) concentration range of 0.1-30 uM; parameters: species or system Canis lupus familiaris, Muscle tissue
In short: (§5)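 Canine right ventricle and papillary muscle strips in oxygenated Tyrode's solution, fitted with stimulating and recording electrodes. The extra-stimulus conduction-interval method was adapted for in vitro use. FRP and CT were read from a conduction-interval curve before and after various compound concentrations, and expressed as percent change from control. Compounds were taken from 10 mM deionized-water stock into Tyrode's. Each strip was used once as its own control.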

Canis familiaris [16] = assay: Conduction time was determined by intraduodenal administration of two dosages of 10 mg/kg of compound in anesthetized dogs. Value was reported for experiment 2; type: functional, Canis lupus familiaris; in short: as §3
Canis familiaris [17] = assay: Effective dose administered intravenously to elicit Antiarrhythmic efficacy in anesthetized dogs was reported. Value in parenthesis indicates no. of animals effective at that dose.; type: functional, Canis lupus familiaris, Heart
In short: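 Dogs are anesthetized and the chest reopened. Stimulating and recording electrodes go on the myocardium. Reproducible PES-induced sustained VT or VF is confirmed first; SVT is ended by burst pacing and VF by DC countershock. Compound is given iv in 0.9% saline and inducibility retested. A dose counts as effective when SVT/VF cannot be reinduced in two of three animals.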

Canis familiaris [18] = species on record: Canis familiaris; assay: In vitro electrophysiological evaluation in canine cardiac ventricular muscle reported as % change for conduction time(CT) at 0.1-30 uM concentration range; Minimal (<IO%increase or a decrease in CT); type: functional, Canis lupus familiaris, Muscle tissue
Canis familiaris [19] = assay: Heart rate was determined by intraduodenal administration of two dosages of 3 mg/kg of (low dose) compound in anesthetized dogs. Value was reported for experiment 1; type: functional, Canis lupus familiaris; in short: as §3
Canis familiaris [20] = species on record: Canis familiaris; assay: In vitro electrophysiological evaluation in canine cardiac Purkinje fibres reported as % change for action potential duration at 0.1-10 uM concentration range; type: functional, Canis lupus familiaris, Purkinje fiber; in short: as §2
Canis familiaris [21] = assay: Left ventricular refractory period was determined by intraduodenal administration of two dosages of 10 mg/kg of (high dose) compound in anesthetized dogs. Value was reported for experiment 1; type: functional, Canis lupus familiaris, Cardiac ventricle; in short: as §1
Canis familiaris [22] = species on record: Canis familiaris; assay: In vitro electrophysiological evaluation in canine cardiac Purkinje fibres reported as percent change Vmax concentration range of 0.1-30 uM; Minimal (<IO%increase or a decrease in CT); type: functional; settings: Canis lupus familiaris; Purkinje fiber; in short: as §2
Canis familiaris [23] = species on record: Canis familiaris; assay: In vitro electrophysiological evaluation in canine cardiac ventricular muscle reported as maximum % change for conduction time(CT) at 0.1-30 uM concentration range; Minimal (<IO%increase or a decrease in CT); type: functional, Canis lupus familiaris, Muscle tissue; in short: as §5
Canis familiaris [24] = assay: Left ventricular refractory period was determined by intraduodenal administration of two dosages of 10 mg/kg of compound in anesthetized dogs. Value was reported for experiment 2; type: functional, Canis lupus familiaris, Cardiac ventricle
Canis familiaris [25] = species on record: Canis familiaris; assay: In vitro electrophysiological evaluation in canine cardiac ventricular muscle reported as maximum % change for functional refractory period (FRP) at 0.1-30 uM concentration range; parameters: species or system Canis lupus familiaris, Muscle tissue; in short: as §5

CCCCCCC[N+]12CCC(CC1)/C(=C/Cc1ccc(Cl)cc1)C2.[Br-] showed a Mean blood pressure (Canis familiaris [1]) of 15%, a Vmax (Canis familiaris [2]) of under 10% and an HR (Canis familiaris [3]) of -9%. The “LV FRP” value (Canis familiaris [4]) was 2%, the APD95 (Canis familiaris [5]) was 50% and the APD95 (Canis familiaris [6]) was 64%. For the same compound, the Vmax (Canis familiaris [7]) was under 10%, the CT (Canis familiaris [8]) was 0% and the HR (Canis familiaris [9]) was -13%. For the same compound, the Mean blood pressure (Canis familiaris [10]) was 42%, the Mean blood pressure (Canis familiaris [11]) was 5% and the Vmax (Canis familiaris [12]) was under 10%. The CT (Canis familiaris [13]) was -5%, the APD95 (Canis familiaris [14]) was 64% and the FRP (Canis familiaris [15]) was 21%. For the same compound, the CT (Canis familiaris [16]) was 5%, the Effective dose (Canis familiaris [17]) was 0.3 mg/kg and the CT (Canis familiaris [18]) was under 10%. The HR (Canis familiaris [19]) was 5%, the APD95 (Canis familiaris [20]) was 40% and the “LV FRP” value (Canis familiaris [21]) was 15%. The Vmax (Canis familiaris [22]) was under 10%, the CT (Canis familiaris [23]) was under 10% and the “LV FRP” value (Canis familiaris [24]) was 16%. The FRP (Canis familiaris [25]) was 30%.
